The values below come from ChEMBL document CHEMBL1123514 (J Med Chem, 1986).

Data set [1] is filed under the species Homo sapiens. In words: The compound was evaluated for the optical density at concentrations 10E-5 M in MCF-7 cell culture in the presence of estradiol. It is filed as ADME. The procedure, abridged:
(§1)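 MCF-7 cells seeded at 10000 cells/mL in 96-well dishes and cultured 24 h. Compound (final 10⁻⁷, 10⁻⁶ or 10⁻⁵ M) was then added together with estradiol at 10⁻⁸ M final to test whether estradiol antagonizes growth inhibition. After 5 days, cells were ethanol-fixed (90%) and hematoxylin-stained, and optical density was read at 540 nm.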

Data set [2] is filed under the species Homo sapiens. The data set can be described thus: The compound was evaluated for the optical density at concentration 10E-6 M in MCF-7 cell culture in the presence of estradiol. Format: ADME. The procedure, abridged: as §1
The species entered for data set [3] is Homo sapiens. The data set can be described thus: The compound was evaluated for the optical density at concentration 10E-6 M in MCF-7 cell culture. It is filed as ADME.
For data set [4], the species on record is Homo sapiens. In words: The compound was evaluated for the optical density at concentrations 10E-7 M in MCF-7 cell culture in the presence of estradiol. It is filed as ADME. The procedure, abridged:
as §1

Data set [5] has as its target Estrogen receptor (Rattus norvegicus) (UniProt P06211+Q62986).
For data set [6], the species on record is Homo sapiens. The data set can be described thus: The compound was evaluated for the optical density at concentration 10E-7 M in MCF-7 cell culture. It is filed as ADME.
The species entered for data set [7] is Homo sapiens. The data set can be described thus: The compound was evaluated for the optical density at concentration 10E-5 M in MCF-7 cell culture. It is filed as ADME.
The target of data set [8] is Estrogen receptor (Homo sapiens) (UniProt P03372).
Sequence of Estrogen receptor (Homo sapiens) (P03372 whole entry, looked up): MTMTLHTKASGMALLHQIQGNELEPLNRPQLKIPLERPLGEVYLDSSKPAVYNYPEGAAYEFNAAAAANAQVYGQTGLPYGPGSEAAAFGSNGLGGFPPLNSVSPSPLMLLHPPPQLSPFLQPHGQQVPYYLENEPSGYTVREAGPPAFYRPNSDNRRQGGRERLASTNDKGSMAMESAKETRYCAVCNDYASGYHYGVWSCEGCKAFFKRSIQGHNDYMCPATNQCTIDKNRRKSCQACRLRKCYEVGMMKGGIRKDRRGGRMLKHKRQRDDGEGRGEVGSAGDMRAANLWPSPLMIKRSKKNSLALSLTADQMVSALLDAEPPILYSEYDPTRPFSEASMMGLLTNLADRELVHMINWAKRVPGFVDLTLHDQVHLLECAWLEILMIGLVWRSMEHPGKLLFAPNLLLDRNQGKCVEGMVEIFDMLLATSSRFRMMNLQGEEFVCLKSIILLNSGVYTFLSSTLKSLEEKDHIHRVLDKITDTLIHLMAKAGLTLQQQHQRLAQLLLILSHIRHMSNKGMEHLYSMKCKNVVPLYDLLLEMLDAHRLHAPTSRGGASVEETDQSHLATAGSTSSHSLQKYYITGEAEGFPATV

As for `CN(C)CCOc1ccc(C2=C(c3ccccc3)CCCc3ccccc32)cc1`, the Optical density is on record as 0.098 in the data set listed under Homo sapiens [1]; 0.438 in the data set listed under Homo sapiens [2]; 0.182 in the data set listed under Homo sapiens [3]; 0.379 in the data set filed under Homo sapiens [4]; 0.244 in the data set listed under Homo sapiens [6]; 0.058 in the data set listed under Homo sapiens [7]. Further, the Affinity is 1 in data set [5] and 0.02 in data set [8].
With `CN(C)CCOc1ccc(C2=C(c3ccccc3)CCc3ccccc32)cc1`, the Optical density in the data set filed under Homo sapiens [1] worked out at 0.079; in the data set filed under Homo sapiens [2], 0.385; in the data set filed under Homo sapiens [3], 0.288; in the data set listed under Homo sapiens [4] it was 0.45; in the data set filed under Homo sapiens [6] it was 0.39; in the data set listed under Homo sapiens [7], 0.049. For the same molecule, the Affinity in data set [5] was determined as 0.5; in data set [8], 0.02.
